Bioassay records deposited in PubChem by several laboratories.
Only some compounds are listed: those with a hit (about 1.7% of all), similar ones and a draw of the others.
Vif inh – HIV Vif inhibition. HEK293T cells, Vif self-association by quenched fluorescence, imaging, 24 h. AID 602346. inhibition, % at 7.49 µM. actives 0.35% (n = 340,000); in the data active means inhibition above about 50%, passing the limit was not always enough; inconclusive means no clear call, values can overlap the other calls; inactive means below about 31%
RanGTP-Impb inh – disruptors of Ran-importin-beta complex formation – biochemical, FRET, CFP-Ran, YFP-importin-beta, homogeneous, primary screen; actives 1.1% (n = 300,000); cell-free CFP-Ran/YFP-importin-beta FRET ratio; inhibition, % (no concentration beside the values);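 active means more than half of the replicate wells show a fall in the fluorescence ratio signal beyond about 16%, limit read from the data, passing the limit was not always enough; inconclusive means exactly half of the replicate wells pass the set limit; inactive means fewer than half of replicates pass the limit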;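 further: 0% = DMSO wells and 100% = Ran loaded with GDP instead of GTP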
Rce1 inh – blocks yeast Ras-converting enzyme | Q03530 | actives 0.27% (n = 290,000) | yeast membranes, quenched prenylated peptide cleavage fluorescence | AID 2563 | calls only;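 active means fall in fluorescence gain of 50% or more versus controls, with final raw signal at or below 3038400; inconclusive means same 50% fall but final raw signal above 3038400; inactive means fall in fluorescence gain under 50%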;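 further: plate controls were neutral control wells for no effect and wells lacking membranes for full effect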
Target sequence (Q03530 whole entry, looked up): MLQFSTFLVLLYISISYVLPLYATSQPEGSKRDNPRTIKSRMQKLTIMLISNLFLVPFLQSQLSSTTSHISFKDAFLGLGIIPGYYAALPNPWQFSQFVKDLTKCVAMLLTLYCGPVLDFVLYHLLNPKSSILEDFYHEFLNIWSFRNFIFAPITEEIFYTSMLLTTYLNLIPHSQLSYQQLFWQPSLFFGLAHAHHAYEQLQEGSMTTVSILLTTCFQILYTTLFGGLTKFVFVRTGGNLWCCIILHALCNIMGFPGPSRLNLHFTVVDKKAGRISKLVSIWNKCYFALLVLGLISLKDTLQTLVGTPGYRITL
Runt-SMMHC FRET – blocks binding of human RUNX1 Runt domain to CBFb-SMMHC; Q01196+Q13951; Cerulean-Runt/Venus-CBFb-SMMHC FRET ratio 530/480, 1 h; inhibition, % at 20 µM; actives 0.74% (n = 220,000); AID 1434;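 active means mean inhibition across duplicate retests at 20 µM reaching about 50%, limit read from the data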;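 further: 0% = DMSO wells and 100% = wells with excess untagged CBFb-SMMHC; inhibitors lower the FRET ratio by blocking Runt binding to CBFb-SMMHC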
Runt-CBFb FRET – inhibitors of human RUNX1 Runt domain binding to CBFb; Q01196+Q13951; Cerulean-Runt/Venus-CBFb FRET ratio 530/480, 1 h; inhibition, % at 20 µM; actives 0.46% (n = 220,000); AID 1496;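 active means inhibition over about 50% at 20 µM in the single-dose screen, limit read from the data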;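 further: 0% = DMSO wells and 100% = excess unlabeled CBFb competitor control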
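Assay system: Cerulean-Runt domain fusion protein, energy donor; Signal: fluorescence energy transfer, 422 nm excitation, 530/480 nm emission; Timing: 1 h compound exposure, room temperature; Control set: unlabeled CBFb; Medium: Tris buffer pH 7.5 with salts and BSA; Compound: single test concentration of 20 µM, 1% DMSO final; Probe or stimulus: Venus-CBFb 100 nM.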
* = called active by the depositor; i = inactive; ? = inconclusive; nt = no result given; + = active, no number.

SMILES	Vif inh	RanGTP-Impb inh	Rce1 inh	Runt-SMMHC FRET	Runt-CBFb FRET
CCOc1ccc(-c2c(C(=O)N/N=C/c3cccs3)nnn2-c2nonc2N)cc1	82.3*	6.6	+	nt	nt
CCn1cnc2cc(NCc3ccc(OC)cc3)ccc21	11.0	9.9	i	8.3	20.6
Cc1ccccc1N1CC(=O)N(c2ccccc2C)CC1=O	nt	-1.6	i	-1.3	-1.8
COc1ccc(C(C(=O)NCC2CCCO2)N(C(=O)CNC(=O)c2cccs2)c2ccc(C(C)=O)cc2)cc1OC (stereo unspecified)	25.4	?	i	-0.5	-0.3
COCC(=O)N1C[C@H]2CON(C)[C@H]2C[C@H]1c1cccc(-c2ccc(C#N)cc2)c1	-2.7	nt	nt	nt	nt
C/C(O)=C(\C#N)c1nc2ccccc2[nH]1	51.1*	3.1	i	1.1	3.2
CCCCNc1cc(Cl)nc(N)n1	-0.1	40.4*	i	8.1	4.9
CC1CN(C(=O)c2cccn(Cc3c(Cl)cccc3Cl)c2=O)CC(C)O1 (stereo unspecified)	-0.4	?	i	0.8	1.6
COc1ccc(CCNc2nnc(Sc3nnnn3-c3ccccc3)s2)cc1OC	139.2*	-4.4	i	-4.3	-0.6
COc1cc(CNc2ncnc3c2ncn3[C@H]2CN(CCN3CCOCC3)C[C@@H](CO)O2)cc(OC)c1OC	69.7*	nt	nt	nt	nt
O=C(N[C@H](CO)c1ccccc1)[C@H]1O[C@@H](n2ccc(=O)[nH]c2=O)[C@H](O)[C@@H]1O	-0.6	nt	nt	nt	nt
COc1ccc2c3c([nH]c2c1)C1CC2C(CC(O)C(OC)C2C(=O)O)CN1CC3 (stereo unspecified)	2.0	28.0*	i	-7.5	-0.7
Cc1ccc2nc3c(cc(C(=O)NC4CCS(=O)(=O)C4)n3Cc3ccccc3)c(=O)n2c1 (stereo unspecified)	7.2	5.2	i	nt	nt
CCCCN(C)c1c(C)nc2ccc(C(=O)NCc3ccc4c(c3)OCO4)cn12	0.4	nt	nt	nt	nt
CCc1ccc(C(=O)N/N=C/c2ccncc2)s1	2.9	-1.3	i	nt	nt
O=C(c1cccc(Cl)c1)N1CCC2(CC1)NCCc1[nH]cnc12	52.3*	3.2	i	nt	nt
CCc1cc(=O)oc2c(CN3CCCC3)c(O)c(Cl)cc12	24.4	?	?	145.7*	99.1*
CCCOc1c(Br)cc(C2C3=C(CCCC3=O)N(CC)C3=C2C(=O)CCC3)cc1OC	3.9	95.8*	i	89.6*	93.7*
CC(=O)Nc1cccc(NC(=O)COc2ccc3c(c2)OCO3)c1	-5.7	-9.5	nt	nt	nt
CCC1OC23CCCCC2C(C#N)(C(=N)O3)C1(C#N)C#N (stereo unspecified)	6.0	27.1*	i	52.5	24.2
CCOC(=O)C1CCCN(C(=O)Cn2sc3nc(C)cc(C)c3c2=O)C1 (stereo unspecified)	13.0	-0.4	i	59.4*	-15.0
O=C(NC1CCC(CC2CCC(NC(=O)C(Cl)Cl)CC2)CC1)C(Cl)Cl (stereo unspecified)	4.2	-2.8	i	nt	nt
Oc1cccc(C(O)CNCc2ccc(OCc3ccc(Cl)cc3Cl)cc2)c1 (stereo unspecified)	-19.6	-54.2	i	-1.8	-2.1
S=C(NC1CCCC1)NC1CC1	-9.1	-0.1	i	-0.6	-1.0
COc1ccc(CN(Cc2ccc(OC)cc2)S(=O)(=O)c2ccc(-n3cnnn3)c(C)c2)cc1	-15.1	27.1*	i	-0.6	-1.9
SMILES	Vif inh	RanGTP-Impb inh	Rce1 inh	Runt-SMMHC FRET	Runt-CBFb FRET
N=c1oc2cc(O)ccc2cc1C(=O)Nc1ccc(F)cc1	-7.3	170.9*	i	nt	nt
CCOC(=O)C1CCCN(C(=O)Cn2cnc3c2c(=O)n(C)c(=O)n3C)C1 (stereo unspecified)	-12.9	-4.5	i	2.8	-0.2
CCCCn1c(=NC(=O)c2ccco2)c(C(=O)OCC)cc2c(=O)n3ccccc3nc21	8.0	-3.0	i	46.5	9.9
CCCCC1(C)NC(=O)N(CC(=O)Nc2ccc(Cl)cc2C)C1=O (stereo unspecified)	1.2	nt	nt	nt	nt
CCN(C(=O)CN1CCc2ccccc21)c1c(N)n(Cc2ccccc2)c(=O)[nH]c1=O	0.3	6.5	i	57.0*	9.4
O=[N+]([O-])c1cc(-c2ccc(/C=N\n3cnnc3)o2)cc([N+](=O)[O-])c1	120.5*	2.3	i	nt	nt
O=C(NCCc1ccccc1O)c1cc2c(cc1[N+](=O)[O-])OCO2	-5.5	nt	nt	nt	nt
COc1cc(OC)cc(C(=O)NNC(=O)c2cc(S(=O)(=O)N3CCOCC3)ccc2F)c1	-6.5	nt	nt	nt	nt
N#C/C(=C(/O)CCl)c1nc2ccccc2[nH]1	6.1	2.2	i	35.9	15.6
O=S(=O)(c1cccc(Cl)c1Cl)N1CCN(C(=S)NCCCN2CCOCC2)CC1	-0.6	25.4*	i	2.1	-0.7
Clc1cccc(/C=N/Nc2nnc(Cl)c3ccccc23)c1	2.4	34.2*	i	3.1	-2.5
N#CC1=C(N)C(C#N)(C#N)[C@H](c2ccoc2)[C@H]2CN(Cc3ccccc3)CC=C12	-6.2	107.3*	i	57.4*	39.6
Cc1ccc(C(=O)C2CCN(CC(=O)NC3CCCC3)CC2)cc1	-32.2	0.1	i	nt	nt
CCOC(=O)C(NC(C)=O)C(=O)Nc1ccc(C)cc1C (stereo unspecified)	-4.9	2.6	i	-1.9	-0.5
O=[N+]([O-])c1cccc(-n2nnnc2CN2CCCC2)c1	-7.3	3.0	i	-0.9	-0.4
COc1ccc(NC2=C(C(C)=O)C(c3ccc(OC)c(OC)c3)C(C(C)=O)C(C)(O)C2)cc1 (stereo unspecified)	0.9	163.9*	i	-3.1	-0.8
CCN(CC)CCNC(=O)C12CC3CC(C)(CC(C)(C3)C1)C2	68.4*	?	i	0.5	-0.7
CCN(CC)c1ccc2cc(-c3nnc(-c4ccncc4)o3)c(=O)oc2c1	nt	nt	nt	62.6*	18.4
CCC(C)C(N)C(=O)N1CCCC1C(=O)NC(C(=O)O)C(C)CC (stereo unspecified)	-5.0	nt	nt	nt	nt
Nc1c(C(=O)Nc2cccc(C(=O)O)c2)sc2nc3c(cc12)CCCC3	15.7	-0.8	+	nt	nt
CCOc1cc(S(=O)(=O)NCc2ccccc2)c(OCC)cc1-n1cnnn1	16.2	?	i	nt	nt
CC(=O)c1cccc(-c2ccc3c(=O)[nH]c(Nc4ccccc4)cc3c2)c1	-1.5	21.6*	i	nt	nt
O=C(NNC1CC(=O)N(c2cccc(Cl)c2)C1=O)c1cccs1 (stereo unspecified)	52.5*	3.0	i	3.1	-3.4
CN1C2C(Br)CCCCN2c2ccc(F)cc2S1(=O)=O (stereo unspecified)	17.7	6.6	nt	nt	nt
CNc1cc(-c2cccc(OC)c2F)nc2ccnn12	-3.4	nt	nt	nt	nt
CC(=O)c1ccc2noc(-c3ccccc3)c2c1	-2.5	2.2	i	nt	nt
CC(C)OCCCn1c(=N)c(S(=O)(=O)c2ccccc2)cc2c(=O)n3ccccc3nc21	22.4	-3.4	i	nt	nt
COc1ccccc1C1C2=C(CCCC2=O)N(CC(=O)O)C2=C1C(=O)CCC2	-1.3	117.7*	i	nt	nt
NC(=O)c1cccnc1Oc1ccc(Cl)cc1	8.0	0.4	i	-1.8	2.5
